From article PMC5891368 (European journal of medicinal chemistry, 2018)
“Also recorded” adds a separate entry of the source.

Tests used:
MDA-MB-231 cells [1] = test: Matrigel invasion assay induced by CXCR4/CXCL12; assay type: cell-based; settings: Homo sapiens, MDA-MB-231, 22 h, read-out: inhibition of Matrigel invasion
In short: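 MDA-MB-231 cells were pre-treated with test compound at 100 nM and then seeded in the top chamber of a Matrigel invasion chamber in serum-free medium. CXCL12α at 200 ng/mL in the bottom chamber served as chemoattractant. After 22 h in a humidified incubator, non-invading cells were swabbed off. Invading cells were methanol-fixed, stained with H&E and counted to give percent invasion.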

xylene-induced ear edema [2] = settings: mouse, in vivo; cited from earlier work
[3] = test system: phosphorylation of p44/42; test: Western blot, CXCL12 induced phosphorylation of p44/42; assay type: cell-based
In short: (§1)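 Rabbit monoclonal primaries (1:500, overnight, 4 °C) were phospho-Akt Ser473 with pan-Akt for Akt, and phospho-p44/42 MAPK Thr202/Tyr204 with total p44/42 for p44/42. Detection used HRP goat anti-rabbit (1:10000, 1 h) and enhanced chemiluminescence.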

SKBR3 cells = test: cytotoxicity, cell viability; assay type: cell-based; settings: SKBR3 (CXCR4-positive); MTT; 72 h
In short: (§2)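 Cells were seeded at 3000 per well in 96-well plates and grown 24 h at 37 °C in a CO2 incubator. They were then exposed at 37 °C to test compound or vehicle control. CellTiter 96AQ (MTT-type) reagent was added for a further 2 h, and absorbance was read at 490 nm.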

MCF-7 cells = test: cytotoxicity, cell viability; assay type: cell-based; settings: MCF-7 (CXCR4-positive); MTT; 72 h
In short: as §2

184A1N4 cells = test: cytotoxicity, cell viability; assay type: cell-based; settings: 184A1N4 (CXCR4-negative); MTT; 72 h
In short: as §2

AC1-ExR cells = test: cytotoxicity, cell viability; assay type: cell-based; settings: AC1-ExR (CXCR4-positive); MTT; 72 h
In short: as §2

MCF-10A cells = test: cytotoxicity, cell viability; assay type: cell-based; settings: up to 10 μM, MTT
xylene-induced ear edema [4] = test: xylene-induced ear edema model; assay type: in vivo, mouse; settings: after treatment with compound
MDA-MB-231 cells [5] = test: cytotoxicity, cell viability; assay type: cell-based, human; settings: MDA-MB-231 (CXCR4-positive); up to 10 μM; MTT
In short: as §2

phosphorylation of Akt = test: Western blot, CXCL12 induced phosphorylation of Akt; assay type: cell-based; settings: dose-dependent
In short: as §1

Structure (SMILES)	inhibition at 0.1 µM (MDA-MB-231 cells [1])	toxicity in this animal model (xylene-induced ear edema [2])	concentration suppressing phosphorylation of p44 [3]	antiproliferative activity / cytotoxicity (SKBR3 cells)	antiproliferative activity / cytotoxicity (MCF-7 cells)	antiproliferative activity / cytotoxicity (184A1N4 cells)	antiproliferative activity / cytotoxicity (AC1-ExR cells)	antiproliferative activity / cytotoxicity (MCF-10A cells)	number of inflammatory cells in inflammatory tissues (histological analysis) (xylene-induced ear edema [4])	swollen volume and thickness of the mouse ear (histological analysis) (xylene-induced ear edema [4])	antiproliferative activity / cytotoxicity (MDA-MB-231 cells [5])	active concentration for inhibition of Akt phosphorylation (phosphorylation of Akt)
c1cc(CN2CCCNCCNCCCNCC2)ccc1CN1CCCNCCNCCCNCC1 [AMD3100]	55%	serious toxicity										
O=C(NCc1ccc(CNS(=O)(=O)c2ccccc2)cc1)c1ccc(CNc2ncccn2)cc1 [Compound 7a, N-(4-(phenylsulfonamidomethyl)benzyl)-4-((pyrimidin-2-ylamino)methyl)benzamide]			0.1 nM	no statistically significant differences	no statistically significant differences	no statistically significant differences	no statistically significant differences	did not inhibit the proliferation	significantly decreased	significantly reduced	did not inhibit the proliferation; also recorded: no statistically significant differences	1 nM
